Measurements as given in ChEMBL document CHEMBL4130635, “2,4-Diaminoquinazolines as Dual Toll-like Receptor (TLR) 7/8 Modulators for the Treatment of Hepatitis B Virus” (J Med Chem, 2018).

Legend:
Cynomolgus monkey [1] = experiment: Effect on cytokine profile in cynomolgus monkey plasma assessed as IL-12P70 levels at 30 mg/kg, po after 24 hrs by Luminex assay (reference value: 2.17 pg/ml); assay type: functional, Macaca fascicularis
How it was run: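 Healthy cynomolgus monkeys given single oral doses of 1, 3, 9 and 30 mg/kg, with a 2-week wash-out planned between doses. Systemic cytokine levels in plasma were sampled at 0.5, 1, 2, 4, 9 and 24 h postdose.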

Plasma [2] = experiment: Effect on cytokine profile in C57BL/6J mouse plasma assessed as IFNgamma levels at 30 mg/kg, po by multiplex assay; assay type: functional
How it was run: (§1)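 Single oral gavage in 20% HP-β-CD to healthy C57BL/6 mice, groups of 15 at 0.3, 1, 3, 10 or 30 mg/kg. Three mice per group sacrificed at 0.5, 1, 2, 4 or 7 h. Plasma and liver cytokines by multiplex, maximum level reported, rounded to nearest multiple of 5.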

[3] = AUC (0 to last) in cynomolgus monkey plasma at 30 mg/kg, po by LC-MS analysis; assay type: ADME, organism-based, Macaca fascicularis; design: dose 30 mg/kg, route oral, time 0 - last
How it was run: (§2)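 Healthy cynomolgus monkeys received single oral doses of 1, 3, 9 and 30 mg/kg, with a 2-week wash-out between doses. Systemic compound concentrations were measured by LC–MS at 0.25, 0.5, 1, 2, 4, 8 and 24 h postdose.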

Cynomolgus monkey [4] = experiment: Upregulation of Tlr7 expression in cynomolgus monkey plasma at 1 mg/kg, po after 24 hrs by Fluidigm RT-qPCR analysis (reference value: 1.8); assay type: functional, Macaca fascicularis
Plasma [5] = experiment: Upregulation of IP-10 mRNA expression levels in C57BL/6J mouse plasma at 3 mg/kg, po by RT-qPCR analysis (reference value: 1); assay type: functional
Plasma [6] = experiment: Anti-inflammatory activity in C57BL/6J mouse plasma assessed as IL-10 levels at 10 mg/kg, po by multiplex assay (reference value: 120 pg/ml); assay type: functional; how it was run: as §1
Cynomolgus monkey [7] = experiment: Proinflammatory activity in cynomolgus monkey plasma assessed as TNFalpha levels at 30 mg/kg, po after 24 hrs by Luminex assay (reference value: 285 pg/ml); assay type: functional, Macaca fascicularis
Plasma [8] = experiment: Induction of IFNalpha levels in C57BL/6J mouse plasma at 1 mg/kg, po by ELISA; assay type: functional
Plasma [9] = experiment: Effect on cytokine profile in C57BL/6J mouse plasma assessed as IL-12p70 levels at 10 mg/kg, po by multiplex assay (reference value: 560 pg/ml); assay type: functional; how it was run: as §1
[10] = AUC (0 to last) in cynomolgus monkey plasma at 9 mg/kg, po by LC-MS analysis; assay type: ADME, organism-based, Macaca fascicularis; design: dose 9 mg/kg, route oral, time 0 - last; how it was run: as §2
Liver = experiment: Proinflammatory activity in C57BL/6J mouse liver assessed as TNFalpha levels at 3 mg/kg, po by multiplex assay (reference value: 15 pg/g); assay type: functional
[11] = system: Toll-like receptor 7/8 (Homo sapiens); experiment: Agonist activity at TLR7/8 in human PBMCs assessed as decrease in HBsAg levels in human hepatocytes infected with HBV genotype C for 12 days followed by exposure to conditioned supernatant from up to 5 uM compound treated PBMCs measured after 42 days
[12] = Metabolic stability in human liver microsomes assessed as compound metabolized at 1 uM after 15 mins; assay type: ADME, microsome; conditions: read-out: Drug metabolism
How it was run: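 Mouse (M) or human (H) liver microsomes incubated with compound at 1 μM; percent metabolized after 15 min.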

Cynomolgus monkey [13] = experiment: Upregulation of Tlr7 expression in cynomolgus monkey plasma at 3 mg/kg, po after 24 hrs by Fluidigm RT-qPCR analysis (reference value: 1.8); assay type: functional, Macaca fascicularis
Cynomolgus monkey [14] = experiment: Upregulation of Tlr7 expression in cynomolgus monkey plasma at 9 mg/kg, po after 24 hrs by Fluidigm RT-qPCR analysis (reference value: 1.8); assay type: functional, Macaca fascicularis
[15] = AUC (0 to last) in cynomolgus monkey plasma at 3 mg/kg, po by LC-MS analysis; assay type: ADME, organism-based, Macaca fascicularis; design: dose 3 mg/kg, time 0 - last, route oral; how it was run: as §2
[16] = Stability in cynomolgus monkey hepatocytes assessed compound turnover at 1 uM after 60 mins; assay type: ADME, cell-based, Macaca fascicularis, Hepatocyte; conditions: read-out: Drug metabolism
[17] = Absolute bioavailability in cynomolgus monkey at 1 to 30 mg/kg; assay type: ADME, organism-based, Macaca fascicularis; conditions: in vivo
Cynomolgus monkey [18] = experiment: Induction of ISG response in cynomolgus monkey plasma assessed as upregulation of Isg15 mRNA expression at 9 mg/kg, po after 24 hrs by Fluidigm RT-qPCR analysis (reference value: 1); assay type: functional, Macaca fascicularis
How it was run: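 Cynomolgus monkeys, single oral doses of 1, 3, 9 and 30 mg/kg with a planned 2-week wash-out between doses. Systemic ISG (ISG15, Mx1, OAS1) mRNA was measured by Fluidigm RT-qPCR at 1, 2, 4, 8 and 24 h postdose.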

Cynomolgus monkey [19] = experiment: Activation of monocytes in cynomolgus monkey plasma assessed as upregulation of MCP1 levels at 30 mg/kg, po after 24 hrs by Luminex assay (reference value: 385 pg/ml); assay type: functional, Macaca fascicularis
Mus musculus = experiment: Toxicity in C57BL/6J mouse assessed as change in body temperature at 1 to 30 mg/kg, po; assay type: organism-based; conditions: in vivo
[20] = Ratio of drug level in Sprague-Dawley rat liver to plasma at 10 mg/kg, po

With CCC[C@@H](CCO)Nc1nc(N)nc2c(F)cccc12 the Activity (Cynomolgus monkey [1]) was 10.1 pg/mL, the Activity (Plasma [2]) was 1010 pg/mL and the AUC(0-t) [3] was 5200 ng·h/mL. For the same molecule, the “fold change (FC)” value (Cynomolgus monkey [4]) was 4.8, the “fold change (FC)” value (Plasma [5]) was 2485 and the Activity (Plasma [6]) was 29450 pg/mL. For the same molecule, the Activity (Cynomolgus monkey [7]) was 2990 pg/mL, the Activity (Plasma [8]) was 180 pg/mL and the Activity (Plasma [9]) was 630 pg/mL. For the same molecule, the AUC(0-t) [10] was 4050 ng·h/mL, the Activity (Liver) was 2865 pg/g and the Activity [11] was “Dose-dependent effect”. The metabolised at 0.25 h, 1 µM [12] was 43%, the “fold change (FC)” value (Cynomolgus monkey [13]) was 5.1 and the “fold change (FC)” value (Cynomolgus monkey [14]) was 3.5. The AUC(0-t) [15] was 383 ng·h/mL, the metabolised at 1 h, 1 µM [16] was 98% and the bioavailability [17] was less than 11%. The “fold change (FC)” value (Cynomolgus monkey [18]) was 560, the Activity (Cynomolgus monkey [19]) was greater than 10000 pg/mL and the Activity (Mus musculus) was “Non-Toxic”. For the same molecule, the Kp [20] was 16.
